According to ChEMBL document CHEMBL1687915, “Synthesis and biological evaluation of analogues of AKT (protein kinase B) inhibitor-IV” (J Med Chem, 2011):
Calls of active or inactive are those of the source. No cut-off for these calls is given here.

Experiments:
[1] = Antiviral activity against Parainfluenza virus 5 expressing renilla luciferase infected in HeLa cells assessed as inhibition viral replication by luciferase based reporter gene assay; assay type: functional, cell-based
In short: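 HeLa cells infected with 1 MOI of recombinant PIV5 carrying renilla luciferase between the HN and L genes, then incubated with compound. Cells harvested 1 day post infection and assayed for renilla luciferase. Screened first as singletons at 1 μM, then at 0.5 μM. IC50 taken from dose-response curves, at least triplicate.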

[2] = Cytotoxicity in human NHBE cells assessed as luciferase activity after 40 hrs by CellTiter-Glo luminescent cell viability assay; assay type: cell-based
In short: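 NHBE cells (passage 2, 2×10⁴ cells/cm²) grown on collagen-coated Transwell inserts, submerged for 5–7 days, then at air-liquid interface for a further 28 days (35 days total). Exposed to compound over a dose range, then viability read after 40 h as cellular ATP by CellTiter-Glo firefly luciferase. Triplicate or more.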

[3] = tested on: Mycolicibacterium fortuitum; assay: Antibacterial activity against 0.5 uM compound pretreated Mycobacterium fortuitum infected in human HeLa cells assessed as inhibition of bacterial replication; assay type: functional, organism-based
In short: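 HeLa cells seeded at 5×10^5/well in EMEM with 10% FBS overnight, 37 °C, 5% CO₂. Washed free of antibiotics, then infected with washed M. fortuitum in uptake buffer at MOI 5 for 24 h. After a warm DMEM wash, compound added at 0.5 μM in HeLa medium, with Triton X-100 (1%) and 0.1% DMSO controls. After 24 h more, cells lysed and plated for CFU on 7H11 agar. At least triplicate.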

HeLa = assay: Cytotoxicity in human HeLa cells assessed as luciferase activity after 24 hrs by CellTiter-Glo luminescent cell viability assay; assay type: functional, cell-based
In short: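 Viability of HeLa cells measured after 24 h of compound exposure by cellular ATP (firefly luciferase, CellTiter-Glo) over a dose-response range. IC50 derived from the curves, triplicate or more.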

[4] = Antiproliferative activity against human 786-O cells; assay type: functional, cell-based; settings: 786-0
[5] = Inhibition of AKT -mediated FOXO1a nuclear export in human 786-O cells; assay type: cell-based
[6] = Mammalian orthorubulavirus 5, HeLa, read-out: IC50
[7] = Homo sapiens, NHBE, 40 h, read-out: IC50
[8] = Homo sapiens, HeLa, 24 h, read-out: IC50

Compound	IC50 [1, 6] [nM]	IC50 ([1]; hela)	IC50 [2, 7] [nM]	IC50 ([2]; nhbe)	Activity [3]	IC50 (HeLa; [8]) [nM]	IC50 (HeLa; hela)	IC50 [4] [nM]	IC50 [5] [nM]
CN(/C=C/c1n(-c2ccccc2)c2ccc(-c3nc4ccccc4s3)cc2[n+]1CCc1ccccc1)c1ccccc1.[I-]	590	Dose-dependent effect	5000	Dose-dependent effect	inactive	620	Dose-dependent effect	–	–
CCCCCCCCCCCC[n+]1c(/C=C/N(C)c2ccccc2)n(-c2ccccc2)c2ccc(-c3nc4ccccc4s3)cc21.[I-]	250	Dose-dependent effect	> 5000	Dose-dependent effect	inactive	440	Dose-dependent effect	–	–
CC[n+]1c(/C=C/N(C)c2ccccc2)n(-c2ccccc2)c2ccc(-c3nc4ccccc4s3)cc21	520	Dose-dependent effect	3180	Dose-dependent effect	inactive	670	Dose-dependent effect	< 1250	625
CCCCCC[n+]1c(/C=C/N(C)c2ccccc2)n(-c2ccccc2)c2ccc(-c3nc4ccccc4s3)cc21.[I-]	410	Dose-dependent effect	> 5000	Dose-dependent effect	inactive	420	Dose-dependent effect	–	–
